Measurements from ChEMBL document CHEMBL1921792, “Synthesis and anticonvulsant activity of trans- and cis-2-(2,6-dimethylphenoxy)-N-(2- or 4-hydroxycyclohexyl)acetamides and their amine analogs” (Bioorg Med Chem, 2011).
Activity calls are given as the source filed them.

Assays:
Rattus norvegicus [1] = assay: Neurotoxicity in rat assessed as neurological deficit at 30 mg/kg, po after 0.5 hrs […]; format: toxicity, organism-based; design: dose 30 mg/kg, route oral; conditions: in vivo
Summary of the method: (§1)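 Rats given the compound, suspended in 0.5% methylcellulose, by the stated route and dose. Neurological deficit was recorded at the listed times as ataxia and loss of placing response and muscle tone. Reported as number of rats showing toxicity/number tested.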

Rattus norvegicus [2] = assay: Neurotoxicity in rat assessed as neurological deficit at 30 mg/kg, po after 1 hr […]; format: toxicity, organism-based; design: dose 30 mg/kg, route oral; conditions: in vivo; summary of the method: as §1
Rattus norvegicus [3] = assay: Anticonvulsant activity in rat assessed as protection against maximal electric shock-induced seizures at 30 mg/kg, ip after 0.25 hrs; format: functional, organism-based; design: dose 30 mg/kg
Summary of the method: (§2)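 Time-to-peak-effect assay: MES protection read at 0.25–4 h after dosing. Mice ip (60–130 mg/kg), rats po (15 or 30 mg/kg) or ip (30 mg/kg). Groups of 4–8; result is protected/tested.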

Mus musculus [4] = assay: Neurotoxicity in mouse assessed as inability to maintain equilibrium on rotarod at 100 mg/kg, ip after 0.5 hrs by rotarod test; format: toxicity, organism-based; design: dose 100 mg/kg, route intraperitoneal; conditions: in vivo
Summary of the method: (§3)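 Drug given ip to mice as a suspension in 0.5% methylcellulose. At the stated time after dosing, each mouse was placed on a 1 inch knurled rod turning at 6 rpm. Neurotoxicity = inability to stay balanced at least 1 min in each of three trials. Scored as animals toxic/animals tested in small groups.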

Rattus norvegicus [5] = assay: Anticonvulsant activity in rat assessed as protection against maximal electric shock-induced seizures at 30 mg/kg, ip after 4 hrs; format: functional, organism-based; design: dose 30 mg/kg; summary of the method: as §2
Rattus norvegicus [6] = assay: Anticonvulsant activity in rat assessed as protection against maximal electric shock-induced seizures at 30 mg/kg, ip after 0.5 hrs; format: functional, organism-based; design: dose 30 mg/kg; summary of the method: as §2
Mus musculus [7] = assay: Anticonvulsant activity against subcutaneous pentylenetetrazole-induced seizures in mouse at 100 mg/kg, ip after 0.5 hrs; format: functional, organism-based; design: dose 100 mg/kg
Summary of the method: (§4)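 Phase I screen in mice. Compound given ip as a suspension in 0.5% methylcellulose, read at 30 min and 4 h. Pentylenetetrazole 85 mg/kg in 0.9% NaCl was injected sc into the posterior midline and animals watched ≥30 min. Protection meant no clonic spasm lasting ≥5 s. Groups of 1–8 animals; result is protected/tested.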

Rattus norvegicus [8] = assay: Neurotoxicity in rat assessed as neurological deficit at 30 mg/kg, po after 0.25 hrs […]; format: toxicity, organism-based; design: dose 30 mg/kg, route oral; conditions: in vivo; summary of the method: as §1
Mus musculus [9] = assay: Anticonvulsant activity against subcutaneous pentylenetetrazole-induced seizures in mouse at 30 mg/kg, ip after 0.5 hrs; format: functional, organism-based; design: dose 30 mg/kg; summary of the method: as §4
Mus musculus [10] = assay: Anticonvulsant activity in mouse assessed as protection against maximal electric shock-induced seizures at 3 mg/kg, ip after 0.5 hrs; format: functional, organism-based; design: dose 3 mg/kg
Mus musculus [11] = assay: Neurotoxicity in mouse assessed as inability to maintain equilibrium on rotarod at 10 mg/kg, ip after 0.5 hrs by rotarod test; format: toxicity, organism-based; design: dose 10 mg/kg, route intraperitoneal; conditions: in vivo
Mus musculus [12] = assay: Anticonvulsant activity in mouse assessed as protection against maximal electric shock-induced seizures at 30 mg/kg, ip after 0.5 hrs; format: functional, organism-based; design: dose 30 mg/kg
Summary of the method: (§5)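 Phase I maximal electroshock screen in mice. Compound given ip as a suspension in 0.5% methylcellulose at 30, 100 or 300 mg/kg, tested at 30 min and 4 h. Small groups (1–8); result is number protected/number tested.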

Mus musculus [13] = assay: Neurotoxicity in mouse assessed as inability to maintain equilibrium on rotarod at 30 mg/kg, ip after 0.5 hrs by rotarod test; format: toxicity, organism-based; design: dose 30 mg/kg, route intraperitoneal; conditions: in vivo; summary of the method: as §3
Mus musculus [14] = assay: Neurotoxicity in mouse assessed as inability to maintain equilibrium on rotarod at 300 mg/kg, ip after 0.5 hrs by rotarod test; format: toxicity, organism-based; design: dose 300 mg/kg, route intraperitoneal; conditions: in vivo; summary of the method: as §3
Rattus norvegicus [15] = assay: Neurotoxicity in rat assessed as neurological deficit at 30 mg/kg, ip after 2 hrs; format: toxicity, organism-based; design: dose 30 mg/kg, route intraperitoneal; conditions: in vivo; summary of the method: as §1
Rattus norvegicus [16] = assay: Anticonvulsant activity in rat assessed as protection against maximal electric shock-induced seizures at 30 mg/kg, ip after 1 hr; format: functional, organism-based; design: dose 30 mg/kg; summary of the method: as §2
Mus musculus [17] = assay: Anticonvulsant activity in mouse assessed as protection against maximal electric shock-induced seizures at 30 mg/kg, ip after 4 hrs; format: functional, organism-based; design: dose 30 mg/kg; summary of the method: as §5
[18] = Neurotoxicity in po dosed rat assessed as neurological deficit […]; format: toxicity, organism-based; conditions: in vivo
Summary of the method: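 Rats dosed orally with a suspension in 0.5% methylcellulose. Neurological deficit judged by ataxia and loss of placing response and muscle tone.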

Mus musculus [19] = assay: Anticonvulsant activity against […] in mouse assessed as increase in tonic threshold at 8 mg/kg, ip by threshold tonic extension test; format: functional, organism-based; design: dose 8 mg/kg
Summary of the method: (§6)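 Threshold tonic extension test in mice. The compound was given ip, then pentylenetetrazol was infused until the first twitch and the first clonus. PTZ dose was calculated from the infusion speed. Mean of 8 animals ± S.E.M.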

Rattus norvegicus [20] = assay: Anticonvulsant activity in rat assessed as protection against maximal electric shock-induced seizures at 30 mg/kg, po after 4 hrs; format: functional, organism-based; design: dose 30 mg/kg
Summary of the method: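 MES test in rats dosed orally at 30 mg/kg as a suspension in 0.5% methylcellulose, read at 0.25–4 h. Four rats per time point; result is protected/tested.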

Mus musculus [21] = assay: Anticonvulsant activity in ip dosed mouse assessed as protection against maximal electric shock-induced seizures; format: functional; conditions: Mus musculus, ip; read-out: ED50
Mus musculus [22] = assay: Anticonvulsant activity against […] in mouse assessed as increase in tonic threshold at 28 mg/kg, ip by threshold tonic extension test; format: functional, organism-based; design: dose 28 mg/kg; summary of the method: as §6
Mus musculus [23] = assay: Anticonvulsant activity against subcutaneous pentylenetetrazole-induced seizures in mouse at 30 mg/kg, ip after 4 hrs; format: functional, organism-based; design: dose 30 mg/kg; summary of the method: as §4
Mus musculus [24] = assay: Neurotoxicity in mouse assessed as inability to maintain equilibrium on rotarod at 30 mg/kg, ip after 4 hrs by rotarod test; format: toxicity, organism-based; design: dose 30 mg/kg, route intraperitoneal; conditions: in vivo; summary of the method: as §3
Rattus norvegicus [25] = assay: Anticonvulsant activity in po dosed rat assessed as protection against maximal electric shock-induced seizures; format: functional
Rattus norvegicus [26] = assay: Neurotoxicity in rat assessed as neurological deficit at 30 mg/kg, ip after 1 hr; format: toxicity, organism-based; design: dose 30 mg/kg, route intraperitoneal; conditions: in vivo; summary of the method: as §1
Rattus norvegicus [27] = assay: Neurotoxicity in rat assessed as neurological deficit at 30 mg/kg, ip after 4 hrs; format: toxicity, organism-based; design: dose 30 mg/kg, route intraperitoneal; conditions: in vivo; summary of the method: as §1
Rattus norvegicus [28] = assay: Neurotoxicity in rat assessed as neurological deficit at 30 mg/kg, po after 4 hrs by rotarod test; format: toxicity, organism-based; design: dose 30 mg/kg, route oral; conditions: in vivo; summary of the method: as §1
Mus musculus [29] = assay: Neurotoxicity in mouse assessed as inability to maintain equilibrium on rotarod at 3 mg/kg, ip after 0.5 hrs by rotarod test; format: toxicity, organism-based; design: dose 3 mg/kg, route intraperitoneal; conditions: in vivo
Rattus norvegicus [30] = assay: Neurotoxicity in rat assessed as neurological deficit at 30 mg/kg, po after 2 hrs […]; format: toxicity, organism-based; design: dose 30 mg/kg, route oral; conditions: in vivo; summary of the method: as §1
Rattus norvegicus [31] = assay: Anticonvulsant activity in rat assessed as protection against maximal electric shock-induced seizures at 30 mg/kg, ip after 2 hrs; format: functional, organism-based; design: dose 30 mg/kg; summary of the method: as §2
Rattus norvegicus [32] = species: Rattus norvegicus; assay: Protective index, ratio of TD50 for neurotoxicity in rat to ED50 for inhibition of maximal electroshock-induced seizures in rat; format: functional
Rattus norvegicus [33] = assay: Anticonvulsant activity in ip dosed rat assessed as time to show peak effect of protection against maximal electric shock-induced seizures; format: functional; summary of the method: as §2
Mus musculus [34] = species: Mus musculus; assay: Protective index, ratio of TD50 for neurotoxicity in mouse to ED50 for inhibition of maximal electroshock-induced seizures in mouse; format: functional
[35] = Neurotoxicity in ip dosed mouse assessed as inability to maintain equilibrium on rotarod by rotarod test; format: toxicity, organism-based; conditions: in vivo
Summary of the method: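 Mice dosed ip with a suspension in 0.5% methylcellulose, then placed on a 1 inch knurled plastic rod rotating at 6 rpm. Toxicity = failure to keep equilibrium for at least 1 min in each of three trials.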

Cc1cccc(C)c1OCCNC1CCCCC1O (racemic)
Activity (Rattus norvegicus [1]): Non-toxic | Activity (Rattus norvegicus [2]): Non-toxic | Activity (Rattus norvegicus [3]): Active | Activity (Mus musculus [4]): Toxic | Activity (Rattus norvegicus [5]): inactive | Activity (Rattus norvegicus [6]): Active | Activity (Mus musculus [7]): inactive | Activity (Rattus norvegicus [8]): Non-toxic | Activity (Mus musculus [9]): inactive | Activity (Mus musculus [10]): inactive | Activity (Mus musculus [11]): Non-toxic | Activity (Mus musculus [12]): Active | Activity (Mus musculus [13]): Toxic | Activity (Mus musculus [14]): Toxic | Activity (Rattus norvegicus [15]): Non-toxic | Activity (Rattus norvegicus [16]): Active | Activity (Mus musculus [17]): inactive | TD50 [18]: > 500 mg/kg | Activity (Mus musculus [19]): inactive | Activity (Rattus norvegicus [20]): inactive | ED50 (Mus musculus [21]): 7.73 mg/kg | Activity (Mus musculus [22]): inactive | Activity (Mus musculus [23]): inactive | Activity (Mus musculus [24]): Non-toxic | ED50 (Rattus norvegicus [25]): 26.2 mg/kg | Activity (Rattus norvegicus [26]): Non-toxic | Activity (Rattus norvegicus [27]): Non-toxic | Activity (Rattus norvegicus [28]): Non-toxic | Activity (Mus musculus [29]): Non-toxic | Activity (Rattus norvegicus [30]): Non-toxic | Activity (Rattus norvegicus [31]): inactive | Ratio TD50/ED50 (Rattus norvegicus [32]): >19.06 | Time (Rattus norvegicus [33]): 0.25 h | Ratio TD50/ED50 (Mus musculus [34]): 3.9 | TD50 [35]: 28.4 mg/kg
